For assay [1], the target named is JNK3α1L144I (Homo sapiens, UniProt P53779, L144I). Put plainly: HTRF enzyme inhibition assay, JNK3 L144I mutant. Type of assay: biochemical. The settings on record: read-out: Km value of ATP for JNK3 L144I. An outline of the steps:
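Human JNK3 39–402 L144I, made by PCR mutagenesis and expressed like WT, activated for 2 h at 30°C with MKK4/MKK7 (100 nM each) in HEPES pH 7.5, MgCl2, DTT, 200 μM ATP; activation checked by MS and Western. HTRF at 0.75 nM enzyme, 0.5 μM biotinylated FL-ATF-2, 1.25 μM ATP, 1 h. Top concentration 10,000 nM.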
Background: In TR-FRET formats the signal depends on donor and acceptor labels being close together.

The subject of assay [2] is JNK3. Particulars: cited from earlier work.
Assay [3] deals with JNK2. The settings on record: cited from earlier work.

The values that follow come from PMC4306959 (Scientific Reports, 2015).

Chain of JNK3α1L144I (P53779 39-402 L144I): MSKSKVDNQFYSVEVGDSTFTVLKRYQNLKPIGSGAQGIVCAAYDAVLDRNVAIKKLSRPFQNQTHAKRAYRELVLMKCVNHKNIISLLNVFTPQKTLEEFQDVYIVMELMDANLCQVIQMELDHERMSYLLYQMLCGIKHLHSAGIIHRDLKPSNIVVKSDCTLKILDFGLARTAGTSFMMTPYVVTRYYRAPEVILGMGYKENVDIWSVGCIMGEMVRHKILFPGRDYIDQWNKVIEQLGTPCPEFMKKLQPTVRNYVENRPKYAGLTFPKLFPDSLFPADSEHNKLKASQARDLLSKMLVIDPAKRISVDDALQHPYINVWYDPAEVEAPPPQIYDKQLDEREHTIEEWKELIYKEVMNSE

As to `Nc1ncnc2c1ncn2[C@@H]1O[C@H](COP(=O)(O)OP(=O)(O)OP(=O)(O)O)[C@@H](O)[C@H]1O` [ATP], the Michaelis constant (Km) in assay [1] was 2.9 µM.
On to `Cn1c(NC[C@@H](N)Cc2ccccc2)nc(-c2ccncc2)c(-c2ccc3ccccc3c2)c1=O` [AMG-548], for which the “Selectivity for JNK3 compared to JNK1” value in assay [2] was 188 fold. The “Selectivity for JNK2 compared to JNK1” value in assay [3] was 294 fold.

As a reminder, the Km is the substrate concentration at which the rate is half of its maximum.
